Source: ChEMBL document CHEMBL1782010, “Synthesis and evaluation of quinoxaline derivatives as potential influenza NS1A protein inhibitors” (Bioorg Med Chem Lett, 2011)
pIC50: −log10 of the molar value. Calls of active or inactive are those of the source. The rule behind the calls is not given here.

How the values were obtained:
[1] = test system: Influenza A virus (A/udorn/1972(H3N2)); test: Inhibition of Influenza A/Udorn/72/H3N2 full length GST-tagged NS1A/FAM-double strand RNA-interaction at 50 uM after 1 hr by fluorescence polarization assay
Method in brief: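 Fluorescence polarization: carboxyfluorescein-labelled dsRNA (FAM-dsRNA) probe binds NS1A protein, which raises polarization. Disruption of binding read at 50 μM compound and reported as % binding. Run in duplicate; values averaged.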

[2] = test system: Nucleic Acid; test: Binding affinity to double strand RNA assessed as denaturation of double strand RNA to single strand RNA at 50 uM after 1 hr by fluorescence polarization assay; format: nucleic-acid assay
Method in brief: (§1)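 Counter-screen of FAM-dsRNA alone, with no NS1A target, by an analogous fluorescence polarization assay at 50 μM compound. Reported as % intercalation: a positive sign means intercalation into the dsRNA, a negative sign means denaturation of the dsRNA to single strands. Duplicates averaged.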

[3] = test system: Nucleic Acid; test: Binding affinity to double strand RNA assessed as compound intercalation to double strand RNA at 50 uM after 1 hr by fluorescence polarization assay; format: nucleic-acid assay; method in brief: as §1
[4] = Inhibition of Influenza A/Udorn/72/H3N2 full length GST-tagged NS1A/FAM-dsRNA-interaction after 1 hr by fluorescence polarization assay; design: species or system Influenza A virus (A/udorn/1972(H3N2))
Method in brief: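 Dose-dependent version of the FAM-dsRNA/NS1A fluorescence polarization binding assay. The rise in polarization on probe binding to NS1A gives the read-out, and IC50 is taken from the dose-response. Run in duplicate; values averaged.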

[5] = test system: Influenza A virus; test: Antiviral activity against Influenza A/Udorn/72 virus infected in MDCK cells assessed as inhibition of viral growth at 30 uM treated 1 hr after infection measured up to 15 hrs by plaque assay relative to control; format: functional, Influenza A virus (A/udorn/1972(H3N2))
Method in brief: (§2)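 MDCK cells infected with influenza A/Udorn/72, either at MOI 5 (single-cycle growth) or at MOI 0.001 (multiple-cycle growth). After 1 h infection, growth medium containing compound diluted in DMSO was added; control received 0.1% DMSO. Virus yield was followed over time as growth curves.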

[6] = test system: Influenza A virus; test: Antiviral activity against Influenza A/Udorn/72 virus infected in MDCK cells assessed as reduction of plaque forming unit at 60 uM treated 1 hr after infection measured after 36 hrs by plaque assay; format: functional, organism-based; conditions: Influenza A virus (A/udorn/1972(H3N2)); method in brief: as §2

O=C(NCc1cccs1)c1ccc2nc(-c3ccco3)c(-c3ccco3)nc2c1
inhibition [1]: 8.2% | Activity [2]: -10.5%

COc1ccccc1-c1nc2ccc([N+](=O)[O-])cc2nc1-c1ccccc1OC
inhibition [1]: 6.7% | Activity [2]: -3.7%

O=C(NCc1ccccc1F)c1ccc2nc(-c3ccco3)c(-c3ccco3)nc2c1
inhibition [1]: 11.6% | Activity [2]: -11.3%

COc1ccc(CNC(=O)c2ccc3nc(-c4ccco4)c(-c4ccco4)nc3c2)cc1
Activity [3]: 7.6% | inhibition [1]: 44%

O=C(O[C@@H]1Cc2c(O)cc(O)cc2O[C@@H]1c1cc(O)c(O)c(O)c1)c1cc(O)c(O)c(O)c1
inhibition [1]: 89%

COc1cccc(-c2nc3ccc([N+](=O)[O-])cc3nc2-c2cccc(OC)c2)c1
Activity [3]: 1.9% | inhibition [1]: 1.5%

O=C(NCc1ccco1)c1ccc2nc(-c3ccco3)c(-c3ccco3)nc2c1
Activity [3]: 5.9% | inhibition [1]: 79.5% | pIC50 [4]: 5.46 | fold change (FC) [5]: 10 | Activity [6]: inactive

COC(=O)CNC(=O)c1ccc2nc(-c3ccco3)c(-c3ccco3)nc2c1
inhibition [1]: 26.7% | Activity [2]: -27.9%

COc1cc(CNC(=O)c2ccc3nc(-c4ccco4)c(-c4ccco4)nc3c2)cc(OC)c1OC
inhibition [1]: 53.6% | Activity [2]: -4.7%

Oc1cccc(-c2nc3ccccc3nc2-c2cccc(O)c2)c1
inhibition [1]: 10.9% | Activity [2]: -4.8%

O=C(O)c1ccc2nc(-c3ccc4c(c3)OCO4)c(-c3ccc4c(c3)OCO4)nc2c1
inhibition [1]: 23.2% | Activity [2]: -4.8%

COc1cccc(CNC(=O)c2ccc3nc(-c4ccco4)c(-c4ccco4)nc3c2)c1
Activity [3]: 4.5% | inhibition [1]: 74% | pIC50 [4]: 5.21

COc1cccc(-c2nc3ccc(C(=O)O)cc3nc2-c2cccc(OC)c2)c1
inhibition [1]: 9.1% | Activity [2]: -4.4%

Oc1ccc2nc(-c3ccccc3O)c(-c3ccccc3O)nc2c1
Activity [3]: 0.9% | inhibition [1]: 10.9%

COc1ccc2nc(-c3ccccc3OC)c(-c3ccccc3OC)nc2c1
inhibition [1]: 4.4% | Activity [2]: -5%

COc1ccc(CNC(=O)c2ccc3nc(-c4ccco4)c(-c4ccco4)nc3c2)cc1OC
Activity [3]: 5.6% | inhibition [1]: 39.5%

COc1cccc(-c2nc3ccccc3nc2-c2cccc(OC)c2)c1
inhibition [1]: 1.4% | Activity [2]: -6%

COc1ccc(-c2nc3ccc([N+](=O)[O-])cc3nc2-c2ccc(OC)cc2)cc1
Activity [3]: 113%

Oc1ccccc1-c1nc2ccccc2nc1-c1ccccc1O
Activity [3]: -1% | inhibition [1]: -0.9%

O=C(O)c1ccc2nc(-c3cccc(O)c3)c(-c3cccc(O)c3)nc2c1
Activity [3]: -3.4% | inhibition [1]: 28.7%

COc1cccc(-c2nc3ccc(OC)cc3nc2-c2cccc(OC)c2)c1
inhibition [1]: 7.2% | Activity [2]: -8.4%

O=[N+]([O-])c1ccc2nc(-c3ccc(O)cc3)c(-c3ccc(O)cc3)nc2c1
inhibition [1]: 19.5% | Activity [2]: -32%

Oc1ccc(-c2nc3ccccc3nc2-c2ccc(O)cc2)cc1
Activity [3]: 8.5% | inhibition [1]: 10.2%

COc1ccc(-c2nc3ccc(C(=O)O)cc3nc2-c2ccc(OC)cc2)cc1
inhibition [1]: 4.5% | Activity [2]: -4.8%

O=[N+]([O-])c1ccc2nc(-c3ccc4c(c3)OCO4)c(-c3ccc4c(c3)OCO4)nc2c1
Activity [3]: 24.4% | inhibition [1]: 56.6%

COc1ccc2nc(-c3ccco3)c(-c3ccco3)nc2c1
Activity [3]: -3.2% | inhibition [1]: 54.3%

COC(=O)c1ccc2nc(-c3ccco3)c(-c3ccco3)nc2c1
inhibition [1]: 76% | pIC50 [4]: 4.13 | Activity [2]: -12.3%

Oc1cccc(-c2nc3ccc(O)cc3nc2-c2cccc(O)c2)c1
Activity [3]: 18.2% | inhibition [1]: 25%

COc1ccc(-c2nc3ccc(OC)cc3nc2-c2ccc(OC)cc2)cc1
Activity [3]: 5.7% | inhibition [1]: 1.8%

O=[N+]([O-])c1ccc2nc(-c3cccc(O)c3)c(-c3cccc(O)c3)nc2c1
inhibition [1]: 42.8% | Activity [2]: -15.8%

O=[N+]([O-])c1ccc2nc(-c3ccccn3)c(-c3ccccn3)nc2c1
inhibition [1]: 7.8% | Activity [2]: -5.6%

c1ccc(-c2nc3ccccc3nc2-c2ccccn2)nc1
Activity [3]: 2.3% | inhibition [1]: -3.1%

COc1ccccc1CNC(=O)c1ccc2nc(-c3ccco3)c(-c3ccco3)nc2c1
inhibition [1]: 29.5% | Activity [2]: -17.7%

O=C(O)c1ccc2nc(-c3ccc(O)cc3)c(-c3ccc(O)cc3)nc2c1
inhibition [1]: 13.3% | Activity [2]: -7.7%

COC(=O)c1ccc(CNC(=O)c2ccc3nc(-c4ccco4)c(-c4ccco4)nc3c2)cc1
Activity [3]: 8.8% | inhibition [1]: 47.9%

COc1ccccc1-c1nc2ccccc2nc1-c1ccccc1OC
inhibition [1]: 5% | Activity [2]: -6.7%

O=C(O)c1ccc2nc(-c3ccccn3)c(-c3ccccn3)nc2c1
Activity [3]: 2.9% | inhibition [1]: 15.7%

c1coc(-c2nc3ccccc3nc2-c2ccco2)c1
inhibition [1]: 7.3% | Activity [2]: -23.7%

O=[N+]([O-])c1ccc2nc(-c3ccco3)c(-c3ccco3)nc2c1
Activity [3]: 25.9% | inhibition [1]: 25.5%

O=C(NCc1ccccn1)c1ccc2nc(-c3ccco3)c(-c3ccco3)nc2c1
inhibition [1]: 64.7% | pIC50 [4]: 4.36 | Activity [2]: -9.6%

O=C(O)c1ccc2nc(-c3ccco3)c(-c3ccco3)nc2c1
Activity [3]: 5.8% | inhibition [1]: 60.9%

O=C(NCc1cccc(F)c1)c1ccc2nc(-c3ccco3)c(-c3ccco3)nc2c1
inhibition [1]: 13.6% | Activity [2]: -11.6%

COc1ccccc1-c1nc2ccc(C(=O)O)cc2nc1-c1ccccc1OC
inhibition [1]: 2.8% | Activity [2]: -2.5%

Oc1ccc(-c2nc3ccc(O)cc3nc2-c2ccc(O)cc2)cc1
Activity [3]: 29.5% | inhibition [1]: 38.8%

COc1ccc(-c2nc3ccccc3nc2-c2ccc(OC)cc2)cc1
Activity [3]: 1.4% | inhibition [1]: 0.5%

O=C(NCc1ccc(F)cc1)c1ccc2nc(-c3ccco3)c(-c3ccco3)nc2c1
Activity [3]: 6.3% | inhibition [1]: 49%

c1ccc2nc(-c3ccc4c(c3)OCO4)c(-c3ccc4c(c3)OCO4)nc2c1
Activity [3]: 7.9% | inhibition [1]: 1.5%
